KCNQ1 inh – inhibitors of human KCNQ1 channel, primary screen, cell-based, thallium flux, high-throughput; AID 2642, 2010; Potassium voltage-gated channel subfamily KQT member 1 (Homo sapiens), P51787; CHO-K1 KCNQ1, FluxOR thallium flux fluorescence; active compounds read high; B-score at 10 µM; 310,000 compounds, 1.3% hits;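 active means compounds whose thallium flux B-score, printed positive for inhibition, exceeds three library SD while starting fluorescence stays within three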;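 further: channel opened by potassium depolarization with thallium stimulus after 20 min compound exposure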
Target sequence (P51787 whole entry, looked up): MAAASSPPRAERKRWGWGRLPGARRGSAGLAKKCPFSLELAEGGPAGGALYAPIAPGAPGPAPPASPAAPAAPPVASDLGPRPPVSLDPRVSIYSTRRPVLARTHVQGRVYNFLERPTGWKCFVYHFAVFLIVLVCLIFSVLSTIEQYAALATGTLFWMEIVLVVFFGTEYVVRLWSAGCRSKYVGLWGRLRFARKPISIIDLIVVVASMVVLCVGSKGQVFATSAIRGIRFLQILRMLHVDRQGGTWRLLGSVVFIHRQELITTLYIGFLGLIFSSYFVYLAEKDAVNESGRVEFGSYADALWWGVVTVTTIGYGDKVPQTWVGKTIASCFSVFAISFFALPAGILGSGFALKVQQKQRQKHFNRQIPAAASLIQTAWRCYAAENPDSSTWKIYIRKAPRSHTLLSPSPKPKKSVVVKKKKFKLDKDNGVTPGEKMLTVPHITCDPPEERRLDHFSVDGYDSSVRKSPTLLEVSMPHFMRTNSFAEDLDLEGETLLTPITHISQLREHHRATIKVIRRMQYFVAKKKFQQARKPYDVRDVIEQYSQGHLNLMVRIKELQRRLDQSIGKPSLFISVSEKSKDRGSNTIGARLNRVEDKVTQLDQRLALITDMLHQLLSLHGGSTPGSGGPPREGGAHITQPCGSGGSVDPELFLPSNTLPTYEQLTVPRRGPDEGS
KCNQ1 pot – potentiators or activators of KCNQ1 channel, primary screen, cell-based, thallium flux, high-throughput. Potassium voltage-gated channel subfamily KQT member 1 (Homo sapiens), P51787. CHO-K1 KCNQ1, thallium flux FluxOR fluorescence; active compounds read high. B-score at 10 µM. 310,000 compounds, 0.35% hits. AID 2648, 2010;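 active means fluorescence ratio B-score, a plate-corrected score, at least three library SD, with initial intensity B-score within 5 SD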
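System: Stable KCNQ1 CHO-K1 line | Incubation: 90 min dye loading and 20 min compound exposure, both at room temperature | Measure: Ratio B score | Medium: Assay buffer for compound exposure, DMSO matched across wells | Compound dosing: Single-concentration screen | Probe or stimulus: K+/Tl+ depolarizing stimulus | Measured by: Kinetic FluxOR fluorescence, 10 s baseline plus 110 s post-stimulus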
KCNK3 block – human KCNK3 channel inhibitors, primary screen, CHO cells, FluxOR thallium flux, B-score; FluxOR fluorescence; active compounds read low; B-score at 10 µM; 340,000 compounds, 0.84% hits; AID 602410, 2012;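 active means B-score under library mean minus 4 SD, starting fluorescence ratio at most library mean plus 5 SD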;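 further: more negative B-score means stronger inhibition of thallium flux through KCNK3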
hERG rescue – hERG rescue from dofetilide block, primary screen, cell-based, CHO-hERG, FluxOR thallium flux, dofetilide IC70; activation (rescue from dofetilide block), less the hit threshold, % at 10 µM; Voltage-gated inwardly rectifying potassium channel KCNH2 (Homo sapiens), Q12809; 310,000 compounds, 0.51% hits; dofetilide IC70 present;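 active means activation above the mean of controls blocked by dofetilide plus 5 SD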;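 further: thallium influx through hERG after potassium depolarization seen as dye fluorescence rise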
KCNK9 inh – KCNK9 potassium channel inhibitors, primary screen, HEK293 cells, thallium flux. B-score at 10 µM. FluxOR thallium flux fluorescence; active compounds read low. AID 488922, 2010. 310,000 compounds, 1.2% hits;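 active means ratio B-score over 3 SD below the library mean, with starting fluorescence within 5 SD of its mean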;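 further: negative B-score means less thallium flux so channel inhibition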
Kir21 block – inhibitors of mouse Kir2.1 inward-rectifier potassium channel. Inward rectifier potassium channel 2 (Mus musculus), P35561. HEK293-Kir2.1, FluxOR thallium flux fluorescence; active compounds read low. B-score at 10 µM. 310,000 compounds, 0.85% hits. AID 1672, 2009;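 active means fluorescence ratio B-score at or below minus 3 SD of library scores, with starting-brightness B-score within 2 SD, cut at about -4.2 in these data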;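 further: channel flux triggered by added potassium and thallium sulfate stimulus; B-score of peak minus minimum fluorescence over baseline after thallium stimulus; more negative B-score means stronger Kir2.1 block with less thallium influx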
KCNQ1 block val – KCNQ1 potassium channel inhibitors, confirmation, cell-based, Tl flux, duplicate; shares compounds with KCNQ1 inh; KCNQ1 cell line, FluxOR thallium flux fluorescence; inhibition, % at 10 µM; 1,600 compounds, 93% hits;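 active means primary screen active, with duplicate mean exceeding buffer control mean plus 3 SD of buffer wells, cut at about 28% in these data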;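 further: 0% = buffer control ratio and 100% = XE991 inhibitor control ratio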
CHO Tl flux – thallium flux effects in parental CHO cells, counter-screen for KCNQ1 inhibitor project, cell-based, Tl flux. AID 588366, 2011. parental CHO-K1, FluxOR thallium flux fluorescence ratio; active compounds read low; zero means no signal rise above baseline. shares compounds with KCNQ1 inh. fluorescence ratio (Tl flux) at 10 µM. 1,600 compounds, 21% hits;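 active means mean of duplicate thallium-flux fluorescence ratios in parental host cells more than 5 SD below the buffer control mean, cut at about 0.38 in these data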;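 further: ratio is peak minus minimum fluorescence divided by baseline fluorescence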
KCNQ1 APC inh – KCNQ1 channel inhibitors, confirmation, orthogonal assay, cell-based, automated electrophysiology | shares compounds with KCNQ1 inh | KCNQ1-CHO cells, automated patch clamp current | calls only at 10 µM | 490 compounds, 20% hits | AID 624120, 2012;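 active means KCNQ1 current drop exceeding 3 SD of negative control wells, seen in both duplicate runs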;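 further: steady state current during a 2 s step from -80 to +40 mV; negative values mean current inhibition and positive values mean potentiation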
KCNQ2 inh – KCNQ2 channel inhibition, selectivity assay for KCNQ1 inhibitor project, cell-based. 1,600 compounds, 71% hits. inhibition, % at 10 µM. AID 651746, 2012. shares compounds with KCNQ1 inh. KCNQ2 cells, FluxOR thallium flux fluorescence;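 active means mean percent inhibition of the KCNQ2 thallium signal more than 5 SD above the buffer-only control wells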;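 further: KCNQ2 expressed in CHO cells; 0% = buffer control wells and 100% = XE-991 inhibitor control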
KCNQ1-KCNE1 inh – KCNQ1/KCNE1 channel inhibition, selectivity assay for KCNQ1 inhibitor project, CHO-K1 cells, thallium flux, FluxOR; shares compounds with KCNQ1 inh; FluxOR thallium flux fluorescence; inhibition, % at 10 µM; 1,600 compounds, 77% hits;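 active means mean percent inhibition of duplicate wells above the buffer-only control mean plus 3 SD of those controls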;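 further: 0% = buffer only wells and 100% = XE-991 inhibitor control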
Active calls of the source: *; i = inactive; . = no result given; + = active, no number. This is a sample that favours compounds with a hit; in the whole collection about 3.8% have one here.

SMILES | KCNQ1 inh | KCNQ1 pot | KCNK3 block | hERG rescue | KCNK9 inh | Kir21 block | KCNQ1 block val | CHO Tl flux | KCNQ2 inh | KCNQ1-KCNE1 inh | others
CCCn1nc(NC(=O)c2cccs2)c2cc3cccc(C)c3nc21 | 7* | i | i | -10 | i | 0.35 | 158* | 0.32* | i | +
O=C(Nc1nnc(-c2ccccc2)o1)c1cc(Cl)sc1Cl | i | i | i | 4 | i | 0.57 | . | . | . | .
COc1cc2ncc(S(=O)(=O)c3ccccc3)c(N3CCCC(C)C3)c2cc1OC (stereo not given) | 11* | i | i | -22 | i | -2.4 | 152* | 0.28* | 164%* | +
O=C(NCC1(c2ccccc2)CCCC1)C1(c2ccccc2)CCCC1 | 6* | i | i | -5 | i | -0.17 | 112* | 0.41 | 108%* | 152%* | KCNQ1 APC inh=i
COc1ccc(-c2csc3ncnc(N4CCN(c5cccc(C)c5C)CC4)c23)cc1 | 7* | i | i | -15 | i | -0.67 | 94* | 0.43 | 68%* | 148%* | KCNQ1 APC inh=i
Cc1ccc2nc(/N=C(\N)NC(=O)NC3CCCCC3)nc(C)c2c1 | 7* | i | i | -22 | i | 0.82 | 56* | 0.52 | i | i
Cc1cccc(Cn2nc(C(C)(C)C)cc2C(=O)Nc2ccc(F)cc2)c1 | 12* | i | i | -18 | i | -0.9 | 175* | 0.22* | 144%* | +
Fc1ccc(-c2nc3c(-c4ccccc4)cnn3cc2CCN2CCOCC2)cc1 | i | i | i | -11 | i | 2.1 | . | . | . | .
Cc1cc(Cl)ccc1NC(=O)CCC(=O)N/N=C/c1cc([N+](=O)[O-])ccc1O | i | i | i | -10 | i | 1.7 | . | . | . | .
CN1/C(=C/C=C(C#N)C#N)C(C)(C)c2ccccc21 | 25* | i | i | -44 | i | -0.03 | + | 0.12* | i | i
COCCCNCCCOc1ccc(Cl)cc1Br | i | i | i | -21 | i | -1.6 | . | . | . | .
CCC1Sc2ccc(S(=O)(=O)Nc3ccc(OC)c(OC)c3)cc2NC1=O (stereo not given) | 7* | i | i | -10 | i | -0.23 | 80* | 0.48 | 69%* | i
COc1ccccc1NC(=O)N(Cc1ccccc1)c1ccccn1 | 7* | i | i | -7 | i | -0.77 | 95* | 0.42 | 85%* | 102%* | KCNQ1 APC inh=i
c1csc(-c2nc3ccccn3c2NC2CCCCC2)c1 | i | i | i | -7 | i | -0.75 | . | . | . | .
COc1ccc(-c2csc3ncnc(N4CCN(c5cccc(OC)c5)CC4)c23)cc1 | 10* | i | i | -10 | i | 0.21 | 134* | 0.41 | 114%* | 119%* | KCNQ1 APC inh=i
COc1ccc(C(C(=O)NC(C)C)N(C(=O)CCC(=O)Nc2nccs2)c2ccccc2F)cc1 (stereo not given) | i | i | i | -9 | i | 1.6 | . | . | . | .
COCCNC(=S)N1CCC(C(=O)c2ccc3c(c2)OCCO3)CC1 | i | i | i | -8 | i | 0.78 | . | . | . | .
O=C(COc1ccc([N+](=O)[O-])cc1)N/N=C/c1cc([N+](=O)[O-])ccc1N1CCOCC1 | i | i | i | -3 | i | 0.13 | . | . | . | .
Cc1csc(NC(=O)Nc2cccc(Cl)c2)n1 | 6* | i | i | -5 | i | 1.1 | 70* | 0.52 | i | 93%*
COc1ccccc1-n1c(C)c(C(=O)O)c2cc(OC)c3ccccc3c21 | i | i | i | -4 | i | 0.37 | . | . | . | .
Cc1ccc(-c2cc(-c3ccc(C)cc3O)[nH]n2)cc1 | i | i | i | -4 | i | 0.76 | . | . | . | .
CC(=O)Nc1nc(=S)ss1 | i | i | i | -8 | i | -0.1 | . | . | . | .
O=C(c1ccc2c(c1)OCO2)N(Cc1ccco1)C1(C(=O)NC2CCCCC2)CCCCC1 | 6* | i | i | -10 | i | 0.34 | 80* | 0.36* | 89%* | 78%*
O=S(=O)(/N=C(\Sc1ccc(Cl)cc1)c1ccccc1)c1ccccc1 | i | i | i | -23 | i | -2.1 | . | . | . | .
Cc1ccc(Cl)cc1N1CCN(C(=O)CCCn2c(=O)c3cccn3c3cccnc32)CC1 | 6* | i | i | -8 | i | 0.63 | 98* | 0.47 | 107%* | 177%* | KCNQ1 APC inh=i
O=C(CSc1nnc(CNC(=O)c2ccccc2)o1)NCc1ccccc1Cl | i | i | i | -10 | i | -0.7 | . | . | . | .
Cc1cccc(OCCOC(=O)c2ccc(F)c(S(=O)(=O)N3CCOCC3)c2)c1 | . | . | i | . | . | . | . | . | . | .
Nc1ccc(C(=O)N2N=C(c3ccccc3)CC2(O)C(F)(F)F)cc1 (stereo not given) | i | i | i | -8 | i | -1.7 | . | . | . | .
CCc1ccc(Nc2n[n+](-c3ccccc3)c(-c3c(Cl)cccc3Cl)s2)cc1 | i | i | i | -25 | i | -1.3 | . | . | . | .

Screens deposited in PubChem by Johns Hopkins Ion Channel Center.
